Laboratory results published in ChEMBL document CHEMBL3046654, “Penoxsulam--structure-activity relationships of triazolopyrimidine sulfonamides” (Bioorg Med Chem, 2009).

Tests used:
[1] = tested on: Ipomoea hederacea; assay: Post-emergence herbicidal activity against Ipomoea hederacea (ivy-leaved morning glory) compound treated as foliar application measured after 2 weeks; assay type: functional
Outline: (§1)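 Greenhouse post-emergence foliar screen in 64 cm² pots. Seed treatments were used on some species to aid germination. Plants were grown 7–21 days at 23–29 °C day/22–28 °C night under a 15 h photoperiod. Sprayed at 2–12 cm height and the 1–4 true leaf stage.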

[2] = tested on: Veronica hederifolia; assay: Post-emergence herbicidal activity against Veronica hederifolia compound treated as foliar application measured after 2 weeks; assay type: functional; outline: as §1
[3] = tested on: Abutilon theophrasti; assay: Post-emergence herbicidal activity against Abutilon theophrasti (velvetleaf) compound treated as foliar application measured after 2 weeks; assay type: functional; outline: as §1
[4] = tested on: Amaranthus retroflexus; assay: Post-emergence herbicidal activity against Amaranthus retroflexus compound treated as foliar application measured after 2 weeks; assay type: functional; outline: as §1
[5] = tested on: Ipomoea; assay: Post-emergence herbicidal activity against Ipomoea spp. compound treated as foliar application measured after 2 weeks; assay type: functional; outline: as §1
[6] = tested on: Helianthus; assay: Post-emergence herbicidal activity against Helianthus spp. compound treated as foliar application measured after 2 weeks; assay type: functional; outline: as §1
[7] = tested on: Chenopodium album; assay: Post-emergence herbicidal activity against Chenopodium album compound treated as foliar application measured after 2 weeks; assay type: functional; outline: as §1
[8] = tested on: Datura stramonium; assay: Post-emergence herbicidal activity against Datura stramonium compound treated as foliar application measured after 2 weeks; assay type: functional; outline: as §1
[9] = tested on: Xanthium strumarium; assay: Post-emergence herbicidal activity against Xanthium strumarium (cocklebur) compound treated as foliar application measured after 2 weeks; assay type: functional; outline: as §1
[10] = tested on: Pontederia vaginalis; assay: Post-emergence herbicidal activity against three-leaf stage Monochoria vaginalis under green-house condition by water injection treatment method; assay type: functional
Outline: (§2)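 Greenhouse paddy test. Seed was sown on saturated Metro Mix, covered with about 0.5 cm mix and held 48 h dark at 30 °C, 95% RH; about 15 d from seed soaking to treatment. Treatment solution was injected into the water. Rates were set per pot surface area, with serial rates made by halving the volume delivered. Held at 16 h day length, 29 °C.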

[11] = tested on: Echinochloa crus-galli; assay: Post-emergence herbicidal activity against 3-4-leaf stage Echinochloa crus-galli (barnyard grass) under field condition by foliar application method; assay type: functional
[12] = tested on: Oryza sativa; assay: Phytotoxicity against three to four-leaf stage japonica Oryza sativa (rice) under field condition by foliar application method; assay type: organism-based; details: in vivo
[13] = tested on: Schoenoplectiella juncoides; assay: Post-emergence herbicidal activity against two to three-leaf stage Schoenoplectiella juncoides under field condition by foliar application method; assay type: functional
[14] = tested on: Echinochloa crus-galli; assay: Post-emergence herbicidal activity against 2-3-leaf stage Echinochloa crus-galli (barnyard grass) under field condition by foliar application method; assay type: functional
[15] = tested on: Oryza sativa; assay: Phytotoxicity against two to three-leaf stage indica Oryza sativa (rice) under field condition by foliar application method; assay type: organism-based; details: in vivo
[16] = tested on: Schoenoplectiella juncoides; assay: Post-emergence herbicidal activity against three-leaf stage Schoenoplectiella juncoides under field condition by water injection treatment method; assay type: functional
Outline: (§3)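 Field trials: water-injected treatment applied to transplanted japonica rice and to weeds at the three-leaf stage, under rice-growing conditions in several countries.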

[17] = tested on: Pontederia vaginalis; assay: Post-emergence herbicidal activity against three-leaf stage Monochoria vaginalis under field condition by water injection treatment method; assay type: functional; outline: as §3
[18] = tested on: Oryza sativa; assay: Phytotoxicity against three-leaf stage Oryza sativa (rice) under field condition by water injection treatment method; assay type: organism-based; outline: as §3
[19] = tested on: Echinochloa crus-galli; assay: Post-emergence herbicidal activity against three-leaf stage Echinochloa crus-galli (barnyard grass) under field condition by water injection treatment method; assay type: functional; outline: as §3
[20] = tested on: Cyperus difformis; assay: Post-emergence herbicidal activity against three-leaf stage Cyperus difformis under green-house condition by water injection treatment method; assay type: functional; outline: as §2
[21] = tested on: Schoenoplectiella juncoides; assay: Post-emergence herbicidal activity against three-leaf stage Schoenoplectiella juncoides under green-house condition by water injection treatment method; assay type: functional; outline: as §2
[22] = tested on: Echinochloa crus-galli; assay: Post-emergence herbicidal activity against three-leaf stage Echinochloa crus-galli (barnyard grass) under green-house condition by water injection treatment method; assay type: functional; outline: as §2
[23] = tested on: Oryza sativa; assay: Phytotoxicity against three-leaf stage Oryza sativa (rice) under green-house condition by water injection treatment method; assay type: organism-based; outline: as §2
[24] = tested on: Avena fatua; assay: Post-emergence herbicidal activity against Avena fatua compound treated as foliar application measured after 2 weeks; assay type: functional; outline: as §1
[25] = tested on: Oryza sativa; assay: Phytotoxicity against Oryza sativa (rice); assay type: organism-based; details: in vivo
[26] = tested on: Digitaria sanguinalis; assay: Post-emergence herbicidal activity against Digitaria sanguinalis (hairy crabgrass) compound treated as foliar application measured after 2 weeks; assay type: functional; outline: as §1
[27] = tested on: Sorghum halepense; assay: Post-emergence herbicidal activity against Sorghum halepense (Johnson grass) compound treated as foliar application measured after 2 weeks; assay type: functional; outline: as §1
[28] = tested on: Setaria faberi; assay: Post-emergence herbicidal activity against Setaria faberi (Giant Foxtail) compound treated as foliar application measured after 2 weeks; assay type: functional; outline: as §1
[29] = tested on: Echinochloa crus-galli; assay: Post-emergence herbicidal activity against Echinochloa crus-galli (barnyard grass) compound treated as foliar application measured after 2 weeks; assay type: functional; outline: as §1
[30] = tested on: Alopecurus; assay: Post-emergence herbicidal activity against Alopecurus spp. compound treated as foliar application measured after 2 weeks; assay type: functional; outline: as §1
[31] = tested on: Fallopia convolvulus; assay: Post-emergence herbicidal activity against Fallopia convolvulus compound treated as foliar application measured after 2 weeks; assay type: functional; outline: as §1
[32] = tested on: Stellaria media; assay: Post-emergence herbicidal activity against Stellaria media compound treated as foliar application measured after 2 weeks; assay type: functional; outline: as §1
[33] = tested on: Sesbania herbacea; assay: Post-emergence herbicidal activity against three to four-leaf stage Sesbania herbacea under field condition by foliar application method; assay type: functional
[34] = Inhibition of acetolactatae synthase; details: read-out: I50
Outline: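 Barley ALS: etiolated shoots of 5–6 d old Hector Spring barley homogenized at 0–4 °C in 20 mM HEPES pH 7.2, 1 mM EDTA, 5 mM DTT, then 33% (NH4)2SO4 cut. Reaction: 20 mM HEPES pH 7.2, 5 mM MgCl2, 0.25 mM TPP, FAD, 22.5 mM pyruvate, 0.7% DMSO final, 37 °C, 30 min. Acid decarboxylation to acetoin, then creatine/1-naphthol colour read at 530 nm. Reported as I50 (nM).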

| Structure (SMILES) | GR80 [1] [ppm] | GR80 [2] [ppm] | GR80 [3] [ppm] | GR80 [4] [ppm] | GR80 [5] [ppm] | GR80 [6] [ppm] | GR80 [7] [ppm] | GR80 [8] [ppm] | GR80 [9] [ppm] | GR80 [10] [gAi/ha] | GR80 [21] [gAi/ha] | GR80 [24] [ppm] | GR20 [25] [ppm] | GR80 [26] [ppm] | GR80 [27] [ppm] | GR80 [28] [ppm] | GR80 [29] [ppm] | GR80 [30] [ppm] | GR80 [31] [ppm] | GR80 [32] [ppm] | further results |
| --- | --- | --- | --- | --- | --- | --- | --- | --- | --- | --- | --- | --- | --- | --- | --- | --- | --- | --- | --- | --- | --- |
| COc1cnc(OC)n2nc(NS(=O)(=O)c3c(OCCF)cccc3C(F)(F)F)nc12 | 6 | 6 | 6 | 6 | 6 | 6 | 6 | 6 | 6 | 5.2 | 9 | 66 | 250 | 66 | 66 | 66 | 1 | 66 | 6 | 6 | GR80 [11]: 12 gAi/ha; GR10 [12]: 12 gAi/ha; GR80 [13]: 4 gAi/ha; GR80 [14]: 5 gAi/ha; GR10 [15]: > 70 gAi/ha; GR80 [16]: 5 gAi/ha; GR80 [17]: 4.4 gAi/ha; GR10 [18]: 8 gAi/ha; GR80 [19]: 19 gAi/ha; GR80 [20]: 8 gAi/ha; GR80 [22]: 10 gAi/ha; GR20 [23]: 14 gAi/ha; GR80 [33]: 10 gAi/ha |
| CCOc1cccc(C(F)(F)F)c1S(=O)(=O)Nc1nc2c(OC)cnc(OC)n2n1 | 2 | 2 | 2 | 2 | 2 | 2 | 2 | 2 | 2 | 1 | 3 | 191 | 250 | 191 | 191 | 191 | 4 | 191 | 2 | 2 | GR80 [22]: 1 gAi/ha; GR20 [23]: 1 gAi/ha |
| COc1nccc2nc(NS(=O)(=O)c3c(Cl)cccc3Cl)nn12 | 475 | 475 | 475 | 475 | 475 | 475 | 475 | 475 | 475 |  |  | 500 | 500 | 500 | 500 | 500 | 500 | 500 | 475 | 475 | IC50 [34]: 1040 nM |
| COc1ncc(F)c2nc(NS(=O)(=O)c3c(Cl)cccc3Cl)nn12 | 19 | 19 | 19 | 19 | 19 | 19 | 19 | 19 | 19 |  |  | >125 | > 125 | >125 | >125 | >125 | >125 | >125 | 19 | 19 | IC50 [34]: 12 nM |
| COc1cc2nc(NS(=O)(=O)c3c(Cl)cccc3Cl)nn2c(OC)n1 | >1000 | >1000 | >1000 | >1000 | >1000 | >1000 | >1000 | >1000 | >1000 |  |  | >1000 | > 1000 | >1000 | >1000 | >1000 | >1000 | >1000 | >1000 | >1000 | IC50 [34]: 195 nM |
| COc1cnc(OC)n2nc(NS(=O)(=O)c3c(OC(CF)CF)cccc3C(F)(F)F)nc12 |  |  |  |  |  |  |  |  |  | 1 | 9 |  |  |  |  |  |  |  |  |  | GR80 [13]: 20 gAi/ha; GR80 [14]: 15 gAi/ha; GR10 [15]: > 70 gAi/ha; GR80 [16]: 15 gAi/ha; GR80 [17]: 12 gAi/ha; GR10 [18]: 70 gAi/ha; GR80 [19]: 35 gAi/ha; GR80 [20]: 31 gAi/ha; GR80 [22]: 14 gAi/ha; GR20 [23]: 140 gAi/ha |
| CCOc1cnc(OC)n2nc(NS(=O)(=O)c3c(Cl)cccc3Cl)nc12 | 216 | 216 | 216 | 216 | 216 | 216 | 216 | 216 | 216 |  |  | 250 | 250 | 250 | 250 | 250 | 250 | 250 | 216 | 216 | IC50 [34]: 2 nM |
| COc1cnc(OC)n2nc(NS(=O)(=O)c3c(OCC(F)(F)F)cccc3C(F)(F)F)nc12 |  |  |  |  |  |  |  |  |  | 5 | 21 |  |  |  |  |  |  |  |  |  | GR80 [20]: 36 gAi/ha; GR80 [22]: 19 gAi/ha; GR20 [23]: 51 gAi/ha |
| COc1cnc(OC)n2nc(NS(=O)(=O)c3c(OCC(F)F)cccc3C(F)(F)F)nc12 [PENOXSULAM] |  |  |  |  |  |  |  |  |  | <2 | 12 |  |  |  |  |  |  |  |  |  | GR80 [11]: 9 gAi/ha; GR10 [12]: 65 gAi/ha; GR80 [13]: 6 gAi/ha; GR80 [14]: 7 gAi/ha; GR10 [15]: > 70 gAi/ha; GR80 [16]: 9 gAi/ha; GR80 [17]: 6 gAi/ha; GR10 [18]: 35 gAi/ha; GR80 [19]: 26 gAi/ha; GR80 [20]: 14 gAi/ha; GR80 [22]: 12 gAi/ha; GR20 [23]: 75 gAi/ha; GR80 [33]: 7 gAi/ha |
